# Compound activity: PubChem, several laboratories
# Shown are actives, neighbours in structure and some others; about 0.9% of the full set was active somewhere.
# S1P3 antag: S1P3 (human) receptor antagonism. CHO S1P3 NFAT-BLA reporter, FRET fluorescence, antagonist mode. inhibition, % at 4.98 µM. actives 0.27% (n = 170,000). AID 485. Q99500;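 active = inhibition above the plate cutoff, the mean inhibition of test wells on that plate plus 3 SD, cut at about 28% in these data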;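 also: cells challenged with S1P at its EC80 of 0.8 µM; blue over green emission ratio from cleaved BLA substrate after 4 h stimulation; 0% = S1P-stimulated wells and 100% = unstimulated DMSO-only wells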
# S1P4 ag: activates the human S1P4 receptor; actives 0.35% (n = 220,000); activation, % at 4.98 µM; S1P4-expressing cell line, agonist reporter assay; O95977; in the data active = activation above about 11%;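 also: 0% = DMSO vehicle and 100% = reference agonist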
# S1P4 antag: antagonists of human S1P4 receptor. actives 0.26% (n = 220,000). O95977. S1P4-expressing cells, antagonist mode, reporter read-out. inhibition, % at 4.98 µM; in the data active = inhibition above about 29%;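 also: 0% = wells stimulated with agonist and 100% = vehicle wells without agonist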
# Calb biofilm kill: mixture kills Candida albicans biofilm cells | C. albicans biofilm persisters + clotrimazole, fluorescence viability; primary screen in compound mixtures of four per well | inhibition, % at 7.6 µM | actives 0.02% (n = 120,000) | AID 1242;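 active = inhibition above 30.3% in the primary screen of four-compound pools, then above 30% when the compound was retested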;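 also: compounds exposed to preformed 24 h biofilms for 48 h; 0% = untreated biofilm control and 100% = clotrimazole plus chlorhexidine kill blank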
#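 Assay system: C. albicans biofilms / Medium: RPMI/MOPS medium, pH 7.0 / Schedule: biofilm formation 24 h, compound exposure 48 h, 37 °C / Measured by: Alamar Blue fluorescence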
# MDM2 E3 inh: blocks human Mdm2 ubiquitin ligase activity; Q00987; signal enhancement, % at 5 µM; cell-based MDM2 ubiquitination luciferase reporter, 2 h; 0 = plate control, 100 = twice control, blank-subtracted; actives 0.11% (n = 210,000);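 active = signal enhancement of 30% or more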;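 also: luminescence tracks abundance of the self-degrading MDM2-luciferase fusion protein; higher signal means inhibition of MDM2 E3 ligase activity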
#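 Test system: stable mammalian line carrying autodegrading MDM2–luciferase fusion reporter; quantity: 2000 cells in each well; times: 4 h cell settling then 2 h compound exposure, 37 °C; detection: luminescence with SteadyLite reagent, 15 min at room temperature; evaluation: percent signal gain over controls, blank-subtracted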
# S1P4 agonist cf: human S1P4 agonism, confirmation. activation, % at 4.98 µM. shares compounds with S1P4 ag. actives 7% (n = 740). S1P4 agonist cell-based reporter assay; in the data active = activation above about 12%;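 also: 0% = vehicle and 100% = full reference agonist response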
# S1P1 agonist: counter-screen for S1P4 agonists: agonists of human S1P1; shares compounds with S1P4 ag; S1P1 agonist cell-based assay, activation; activation, % at 4.98 µM; actives 4% (n = 740); in the data active = activation above about 21%;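 also: 0% = vehicle wells and 100% = reference agonist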
# Target sequence (P21453 whole entry, looked up): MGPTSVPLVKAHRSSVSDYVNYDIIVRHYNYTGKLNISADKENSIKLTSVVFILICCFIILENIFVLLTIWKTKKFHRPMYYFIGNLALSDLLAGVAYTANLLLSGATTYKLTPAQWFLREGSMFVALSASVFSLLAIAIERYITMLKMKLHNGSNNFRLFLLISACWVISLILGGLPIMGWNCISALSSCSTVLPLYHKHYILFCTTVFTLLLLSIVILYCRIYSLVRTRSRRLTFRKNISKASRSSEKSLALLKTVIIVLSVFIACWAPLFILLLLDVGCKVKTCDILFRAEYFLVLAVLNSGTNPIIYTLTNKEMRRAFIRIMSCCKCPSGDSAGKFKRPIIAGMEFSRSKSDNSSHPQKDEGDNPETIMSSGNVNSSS
# The depositor's hits bear a star; / = no result shown.
SMILES,S1P3 antag,S1P4 ag,S1P4 antag,Calb biofilm kill,MDM2 E3 inh,S1P4 agonist cf,S1P1 agonist
CCC(C)NCCCOc1ccc([N+](=O)[O-])cc1 (centres undefined),5,58*,8,8,-5,-2,-8
C/C(CC(=O)NC12CC3CC(CC(C3)C1)C2)=N\NC(=O)c1ccc(C)cc1,-1,0,-19,12,-2,/,/
CCN=c1scc(C)n1/N=C/c1ccsc1,18,165*,-5,/,0,-1,9
O=C(O)CNS(=O)(=O)c1c(Cl)cccc1Cl,-7,1,-2,14,-6,/,/
COc1ccc2c(c1OC)C(=O)OC2Nc1ccccc1S(=O)(=O)C(F)F (centres undefined),1,17*,-32,/,-15,0,3
CC(=O)Nc1nc(SCc2ccc(Cl)cc2Cl)n[nH]1,/,12*,10,/,6,-2,-1
CC1=CC(C)(C)[N+](C)=CN1c1ccccc1,-7,33*,-8,15,-6,-1,4
COc1cc(C(C)=O)ccc1OC(=O)c1cc2cccc(OC)c2oc1=O,-1,14*,0,7,-6,-3,-5
CCOCCCNS(=O)(=O)c1ccc(NC(=O)N2c3ccccc3Sc3ccccc32)cc1,/,34*,0,/,-1,-3,-9
COc1ccc(OC)c(CC(NC(C)=O)C(=O)NC2CCN(c3cc(C)nc4ncnn34)CC2)c1 (centres undefined),-7,2,-1,5,-3,/,/
Cc1cc(NC(=O)c2ccc(Cl)cc2)c(C)cc1O,-4,-1,7,8,-6,/,/
COc1ccc(Cl)cc1-c1nc(-c2ccc(NC(=O)c3cccs3)cc2)no1,-5,-1,-8,10,-2,/,/
Cn1c(SCC(=O)c2ccc3c(c2)OCO3)nnc1C1COc2ccccc2O1 (centres undefined),12,11*,5,/,-14,62*,-1
O=C(CN1C(=O)CCC1=O)Nc1ccc(Cc2ccc(NC(=O)CN3C(=O)CCC3=O)cc2)cc1,2,0,-7,3,-23,/,/
Cn1c(O)c(C=Nc2ccc(N3CCOCC3)cc2)c(=O)n(C)c1=S,-18,30*,12,5,-19,-2,-1
NC(=O)CNC(=O)c1ccc(Cl)cc1,-1,2,5,9,-9,/,/
C/C(=N/NC(=O)c1ccccn1)c1ccco1,/,0,12,/,-48,/,/
COc1ccc(N2CC(C(=O)NCc3ccco3)CC2=O)cc1 (centres undefined),-23,1,-6,-3,-21,/,/
CC(C)(C)NC(=O)C(OC(=O)c1cccs1)c1ccc(F)cc1 (centres undefined),-12,1,-26,10,-2,/,/
CN(Cc1ccccc1)S(=O)(=O)c1ccccc1[N+](=O)[O-],7,2,-10,3,-6,/,/
CCOC(=O)C(C)S(=O)(=O)c1ccc(C(F)(F)F)cn1 (centres undefined),/,-2,1,/,-4,/,/
COc1ccccc1NC(=O)C(=O)N(c1cccnc1)C(C(=O)NC(C)(C)C)c1ccccc1F (centres undefined),-9,-1,4,8,-3,/,/
CC(C)CCOP(=O)(c1ccccc1)c1ccccc1,-7,58*,-21,16,1,-1,2
Cc1cc(C(=O)Nc2cccc3ccccc23)n(-c2ccccc2)n1,-5,0,-5,10,42*,/,/
Cc1ccc(S(=O)(=O)CNC(=O)c2ccccc2)cc1,-9,24*,-2,/,-10,-2,1
SMILES,S1P3 antag,S1P4 ag,S1P4 antag,Calb biofilm kill,MDM2 E3 inh,S1P4 agonist cf,S1P1 agonist
CC12c3ccccc3C(c3ccccc31)C1C(=O)N(c3cccnc3)C(=O)C12 (centres undefined),3,-1,-9,13,-7,/,/
Cc1cccc[n+]1CC(=O)/C=C1\N(C)c2ccccc2C1(C)C,4,21*,-30,32,-18,-2,-1
COc1cccc(CC(NC(C)=O)C(=O)NC2CCN(c3c(Cc4ccccc4)c(C)nc4ncnn34)CC2)c1OC (centres undefined),-7,14*,-1,7,-9,-3,-8
Cc1cc(Nc2cc(F)ccc2C)n2nc(C)nc2n1,-44,14*,0,2,/,-2,-8
CC(C)CC(=O)NC(c1ccccc1Cl)c1c(O)ccc2ccccc12 (centres undefined),3,13*,-8,11,-5,-1,0
OCC(O)C1OC(Nc2ccc(Cl)cc2)C(O)C1O (centres undefined),0,71*,23,0,-12,-1,11
CCCCNC(=O)C1CC(c2c(Cl)cccc2Cl)=NO1 (centres undefined),/,13*,-19,/,-13,-2,-1
COC(=O)c1ccc(NC(=O)CCn2c(=O)oc3ccccc32)cc1,-15,13*,2,/,-12,0,-3
CCOCCCn1c(=NC(=O)c2cccs2)c(C#N)cc2c(=O)n3ccccc3nc21,-28,15*,-30,-11,-26,4,30*
COc1ccc(/C(C)=N/NC(=O)CNC(=O)c2cccs2)cc1OC,-26,30*,4,1,-9,-2,4
Cc1ccc(NC2=Nc3ccccc3N3C2=Nc2c(c(C)nn2-c2ccccc2)C3c2ccc(O)c(O)c2)cc1 (centres undefined),/,1,24,/,-15,/,/
CCn1c(=O)c2cc(C(=O)N(C)c3ccccc3F)sc2c2ccccc21,14,21*,-5,11,-7,-2,-6
COCCSc1nc(N)c(NC(=O)c2ccc(OC)cc2)c(=O)[nH]1,-13,12*,-7,11,3,-2,-4
COc1ccc(C)cc1S(=O)(=O)N(C)CC(=O)NC1CCCCCC1,-19,0,-8,9,-12,/,/
c1ccc(N2N=C(c3cccs3)CC2c2ccco2)cc1 (centres undefined),/,9,-1,/,-9,/,/
CSc1nc(N)n2nc(C(C)(C)C)cc2n1,-4,23*,-17,15,11,-2,-5
N#Cc1c(N)nc2c(c1-c1ccncc1)CCCCC2,-6,135*,-14,8,-1,-1,5
O=C(Cn1cc(C(F)(F)F)cc(Cl)c1=O)NCCc1ccccc1,-1,-2,-6,15,/,/,/
O=C(CN1CCOCC1)Nc1scc2c1c(=O)oc1ccccc12,-3,23*,5,10,-1,-2,-6
COCCCn1c(=N)c(C(=O)NCc2ccc3c(c2)OCO3)cc2c(=O)n3ccccc3nc21,13,2,-6,/,-25,/,/
CCOc1ccc(CCNC(=O)COC(=O)c2cccc(OC)c2O)cc1OCC,5,13*,-18,10,-1,-3,-2
O=C(/C=C/c1ccccc1)NC1CCSC1=O (centres undefined),-25,1,-17,15,-7,/,/
